Source: PubChem BioAssay
A selection: hits, their analogues and other compounds. The true share with any hit is near 9.2%.
Dynein transport = blocks dynein driven cargo transport along microtubules; AID 1381; 3617.4 mouse cells, GR-EGFP nuclear translocation imaging; test concentration mostly 20 µM; stimulated with dexamethasone, 1 µM; stronger effect = lower value; z-score, hits read low; 220,000 compounds, 0.47% hits;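 active = plate z-score of nuclear minus cytoplasmic receptor signal below a set negative limit, without overly bright fluorescence or cell loss, cut at about -3.5 in these data, passing the limit was not always enough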;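 note: z-score of nuclear minus cytoplasmic ring GR-EGFP intensity difference per well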
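Medium: Induction medium lacking tetracycline, stripped serum | Probe or stimulus: 1.0 µM final dexamethasone stimulus | Schedule: 48 h induction, then 1 h compound, then 30 min agonist, 37 °C | Signal: Automated 10x imaging of fixed Hoechst-stained cells | Evaluation: Per-cell GR-EGFP intensity, nucleus versus surrounding cytoplasmic ring, well-averaged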
PTEN del growth = PTEN-deleted cell growth suppression. HCT116 PTEN-null viability, CellTiter-Glo, 60 h; stronger effect = lower value. viability, % at 10 µM. 140,000 compounds, 1.2% hits. AID 827;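 active = viability at or below a set limit, 4 SD under the median of all tested compounds, cut at about 3.7% in these data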;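 note: PTEN knockout HCT116 line with beta catenin targeted HCT116 as companion control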
HCT116 bCat-KO = beta-catenin-lacking colon tumor cell growth suppression | HCT116 beta-catenin knockout viability, CellTiter-Glo, 60 h; stronger effect = lower value | viability, % at 10 µM | 140,000 compounds, 1.5% hits;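 active = viability at or under a set limit, the compound median less 4 SD, cut at about 6% in these data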
Autophagy mod = modulators of autophagy | AID 463193 | MEF GFP-LC3 puncta imaging; test concentration mostly 10 µM | 190,000 compounds, 0.98% hits | calls only at 10 µM (by protocol);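 active = percentage of spot-positive cells more than 3 SD above its plate mean, without a fluorescence outlier flag or 80% toxicity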
Lmaj promast = inhibitors of Leishmania major promastigote growth | Leishmania major promastigotes, resazurin fluorescence viability | inhibition, % at 10 µM | 200,000 compounds, 9% hits | AID 1063; in the data active = inhibition above about 50%;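 note: promastigotes grown with compound for 44 hours at 28 °C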
Numbers stand for hits; – = inactive; · = no result shown; + = active, no number.

SMILES	Dynein transport	PTEN del growth	HCT116 bCat-KO	Autophagy mod	Lmaj promast
CCC(=O)N1CCc2cc(S(=O)(=O)NCCCOC)ccc21	–	–	–	–	–
CCN1CCCc2cc(CN(CCN3CCOCC3)C(=S)Nc3ccccc3OC)ccc21	–	·	·	–	–
O=C1c2ccccc2C(=O)N1CCCCN(C(=O)c1cc2ccccc2oc1=O)c1ccc(F)cc1F	–	–	–	–	–
CC(=O)c1cccc(N=c2scc(-c3ccc(S(=O)(=O)N4CCOCC4)cc3)n2CCO)c1	–	–	–	–	95
O=S1(=O)Cc2cc3ccccc3cc2C1	–	·	·	–	–
Cc1cccc(CSc2nnc(-c3cccs3)n2Cc2ccco2)c1	–	–	–	–	90
Brc1ccc(C2C3=C(Nc4ncnn42)c2ccccc2OC3c2ccncc2)cc1 (stereo not given)	–	–	–	–	75
Cc1cc(N2CCN(c3ccc([N+](=O)[O-])c4cccnc34)CC2)c2ccccc2n1	–	–	3.5	–	–
CC1=C(C#N)C(c2cn(-c3ccccc3)nc2-c2cccs2)C(C#N)=C(C)N1	–	–	–	–	66.0
CCCn1c(SCC(=O)Nc2cc(S(=O)(=O)N(C)C)ccc2OC)n[nH]c1=O	–	·	·	–	–
COc1cc(CNCc2ccccn2)ccc1OCC(=O)NC(C)(C)C	–	–	–	–	–
O=C(Nc1ccc(N2CCOCC2)cc1)c1ccccc1SCC(=O)N1CCCC1	–	·	·	–	–
Cc1ccc(-c2nnc(SCC(=O)NNC(=O)COc3ccccc3C)n2C)cc1	–	–	–	–	–
O=C(Cc1cccs1)Nc1cccc(C(=O)Nc2ccc(C(=O)O)cc2)c1	–	·	·	–	–
COc1ccc(CCNCC2C(Oc3ccc(Cl)cc3)C(=O)N2c2ccccc2C)cc1OC (stereo not given)	–	·	·	–	–
COC(=O)c1ccc(NC(=O)Cc2ccc(F)cc2)cc1	–	·	·	–	67.9
CCOC(=O)C(C)Sc1nc2c(c(-c3cccs3)c1C#N)CCC2 (stereo not given)	–	–	–	–	54.5
COc1ccc(Nc2nc(N3CCCC3)nc3ccccc23)c(OC)c1	–	1.4	1.4	+	100.3
Cc1ccc(CSC2=NCCN2S(=O)(=O)c2ccccc2)cc1	–	·	·	–	100
Cc1ccc(C(=O)NCC(=O)OCC(=O)Nc2cc(C)c(C)cc2[N+](=O)[O-])cc1	–	–	–	–	–
COc1ccc(N(CC(=O)NCC2CCCO2)C(=O)CCC(=O)Nc2nccs2)cc1 (stereo not given)	–	–	–	–	–
Clc1ccc(/C=N/NC2=Nc3cccc4cccc2c34)cc1	–	–	–	+	–
Nc1cccnc1-n1nc(C(F)(F)F)cc1C(F)(F)F	–	·	·	–	–
Cn1c(-c2cccc(Br)c2)cnc1NCc1cccnc1	–	–	–	–	97.4
CCOc1ccccc1N1CCN(C(=O)c2c(-c3ccccc3Cl)noc2C)CC1	–	–	–	–	71.5
SMILES	Dynein transport	PTEN del growth	HCT116 bCat-KO	Autophagy mod	Lmaj promast
O=S(=O)(N/N=C\C=C\c1ccccc1)c1ccc(Cl)cc1	–	–	–	–	92.2
CC1=CC(C)(C)N(S(=O)(=O)c2ccc(F)cc2)c2ccccc21	–	–	–	–	–
COc1ccc(NC(=O)c2ccc(NC(=O)C(C)C)cc2)c([N+](=O)[O-])c1	–	–	–	–	–
CN1CCC(N(C)C(=O)COc2ccc(S(=O)(=O)N3CCOCC3)cc2)CC1	–	·	·	–	–
O=[N+]([O-])c1cc2c(cc1/C=N/Nc1nc(Nc3ccccc3)nc(N3CCCCC3)n1)OCO2	–	–	–	+	–
Cc1cc(C(=O)OCC(=O)Nc2ccccc2[N+](=O)[O-])c2ccccc2n1	–	–	–	–	–
O=C(CCC1CCCN(Cc2cccc3c2OCO3)C1)NCc1ccc(F)c(F)c1 (stereo not given)	–	·	·	–	87.4
CC1CCCN(C(=S)Nc2ccc(F)cc2)C1 (stereo not given)	–	·	·	–	–
COc1cc(S(=O)(=O)NCCCN2CCOCC2)ccc1-n1cnnn1	–	·	·	–	–
O=C1CSC(=Nc2ccc(Cl)cc2)N1Cc1cccnc1	–	·	·	·	·
COc1ccccc1C1CCN(c2cc(O)ccc2[N+](=O)[O-])CC1	–	·	·	·	·
COc1ccc(C2Oc3ccccc3C3=C2C(c2cccs2)n2ncnc2N3)cc1 (stereo not given)	–	–	–	–	69
COc1ccc(OCCN(C)Cc2ccccc2)cc1	–	–	–	–	–
CSc1ccc(C(=S)N2CCN(CCO)CC2)cc1	–	–	–	–	75
Cc1cc(CSc2ccccc2)ccc1NC(=O)COc1ccccc1C	–	–	–	–	–
Cc1cc(NC(=O)CSc2nc(-c3ccccc3Cl)nc3c2c(=O)n(C)c(=O)n3C)no1	–	·	·	–	–
COc1ccc(Cn2c(-c3ccc(Br)cc3)c[n+]3ccccc23)cc1	–	–	–	–	99
CS(=O)(=O)N(CCc1ccccc1)CC(=O)NCc1ccco1	–	–	–	–	–
Cc1ccc(C2(c3noc(CN4C[C@@H](C)O[C@@H](C)C4)n3)CCCC2)cc1	–	·	·	–	–
Cc1cc2c(c(SCC(=O)NCc3ccccc3Cl)n1)C(=O)OC2	–	·	·	–	–
Cc1ccc(C(C(=O)Nc2ccc3c(c2)OCO3)N(C)C(=O)Cc2c[nH]c3ccccc23)cc1 (stereo not given)	–	–	–	–	70
Cc1cc(C)cc(NC(=O)C(Nc2ccccc2)c2ccccc2)c1 (stereo not given)	–	–	–	–	–
Cc1nc2ccccc2n1/N=C/c1ccc([N+](=O)[O-])o1	–	·	·	–	100.6
Cc1cccc(NC(=O)CSc2nnc(Cn3cnc4ccccc43)o2)c1	–	–	–	–	–
COc1ccc(N(Cc2ccccc2)C(=O)c2ccccc2[N+](=O)[O-])cc1	–	–	–	–	–
SMILES	Dynein transport	PTEN del growth	HCT116 bCat-KO	Autophagy mod	Lmaj promast
COc1ccc(C(=O)NC2CCCCCC2)cc1S(=O)(=O)N1CCCC1	–	·	·	–	–
CCn1c(C(=O)N2CCC(C(=O)NCCCSC3CCCCC3)CC2)cc2sccc21	–	–	–	–	–
O=C(CN1C(=O)NC(Cc2c[nH]c3ccccc23)C1=O)Nc1cccc(S(=O)(=O)N2CCCCCC2)c1 (stereo not given)	–	–	–	–	64
CCOC(=O)C1=C(Nc2ccccc2)CC(C)(O)C(C(=O)OCC)C1c1ccc(Br)cc1 (stereo not given)	–	–	–	–	92
O=C(CNC(=O)c1ccccc1Cl)N/N=C/c1ccc([N+](=O)[O-])s1	–	–	–	–	99
CCc1nnc(NC(=O)CSc2nnc(-c3ccccc3O)n2-c2ccc(C)cc2C)s1	–	–	–	–	98.9
CCOc1cc(/C=N/N=C(/N)c2nonc2N)cc(Br)c1OCc1ccc(Cl)cc1	–	–	–	–	–
COc1cc(C(=O)Nc2nc3ccccc3[nH]2)ccc1OC(F)F	–	·	·	·	·
C/C(=N\N1CCN(C)CC1)c1ccc(Cl)c(Cl)c1	–	·	·	–	81.3
CCCCOc1ccccc1C1C(C(=O)OC)=C(C)N(C)C(C)=C1C(=O)OC	–	–	–	–	87.7
CCN(CC)S(=O)(=O)c1cc(NC(=O)C(=O)c2c(-c3ccccc3)cc3ccccn23)ccc1C	–	–	–	–	90.9
Cc1cccc(N=Nc2ccc(O)c3ncccc23)c1	–	–	6.0	–	100.2
O=C1Nc2ccccc2/C1=C/C(=O)c1cccs1	–	1.6	2.0	–	100
CN1CCN(c2ccc(Cl)cc2NC(=O)CCN2C(=O)c3ccccc3C2=O)CC1	–	·	·	–	77
